High-throughput results from PubChem BioAssay.
MrgX1 antagonist = antagonists of human MrgX1 receptor, primary screen, HEK293 cells, Fluo-4 calcium flux. Mas-related G-protein coupled receptor member X1 (Homo sapiens), Q96LB2. BAM8-22 antagonism; active compounds read low. B-score at 10 µM. 1.3% of 310,000 active;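 active = calcium-response B-score plate-corrected more than 3 library SD below zero, starting fluorescence within 5 deviations, no agonist response on first addition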;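 note: peak minus trough fluorescence over baseline after final BAM8-22 challenge near maximal dose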
Target sequence (Q96LB2 whole entry, looked up): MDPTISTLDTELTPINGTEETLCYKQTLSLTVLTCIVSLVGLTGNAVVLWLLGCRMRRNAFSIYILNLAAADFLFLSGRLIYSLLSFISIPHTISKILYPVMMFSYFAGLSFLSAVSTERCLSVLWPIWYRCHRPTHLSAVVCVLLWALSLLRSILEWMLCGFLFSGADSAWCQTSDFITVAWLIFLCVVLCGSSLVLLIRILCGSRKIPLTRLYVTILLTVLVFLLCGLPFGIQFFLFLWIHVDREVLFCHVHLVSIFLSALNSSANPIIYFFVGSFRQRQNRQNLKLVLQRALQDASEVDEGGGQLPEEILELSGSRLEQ
MrgX1 allo act = positive allosteric modulators of MrgX1, primary screen, HEK293 cells, Fluo-4 calcium flux; Mas-related G-protein coupled receptor member X1 (Homo sapiens), Q96LB2; FDSS; active compounds read high; B-score at 10 µM; 0.63% of 310,000 active; AID 588675, 2011;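 active = plate-corrected calcium response at least 3 library SD above typical, normal starting fluorescence, not activating the receptor alone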;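 note: compound read alongside a low EC10 to EC30 dose of BAM8-22 agonist; peak minus trough fluorescence over baseline measured at the second addition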
RGS4 inh = RGS4 inhibitors, primary screen, cell-based, HEK293 M3R inducible RGS4, calcium flux; Regulator of G-protein signaling 4 (Homo sapiens), P49798; Fluo-4 calcium flux; active compounds read high; triggered by carbachol at its EC20; B-score at 10 µM; 0.45% of 310,000 active;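 active = B-score, a plate-corrected calcium signal, over three deviations above library mean, with baseline fluorescence within five deviations of library mean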;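 note: RGS4 expression induced by doxycycline in cells with stable M3 receptor; B-score is computed from the integrated fluorescence ratio over baseline after carbachol; higher B-score means a larger calcium signal and so more RGS4 inhibition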
RGS4 act = RGS4 potentiators or activators, primary screen, cell-based, HEK293 M3R inducible RGS4, calcium flux | carbachol calcium flux Fluo4; active compounds read low | B-score at 10 µM | 0.92% of 310,000 active;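 active = B-score of the integrated calcium signal more than 4 SD below the library mean, with starting fluorescence not abnormally high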;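 note: negative B-score means reduced calcium response which marks RGS4 activation or potentiation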
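System – HEK293 FlpIn-TREx cells, stable M3R, doxycycline-inducible RGS4 · Reagent – ECmax carbachol challenge · Times – compound preincubation 20 min at room temperature before agonist · Technique – Fluo4 fluorescence kinetic imaging of calcium · Measure – B score of integrated Fluo4 ratio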
MrgX1 agonist = agonists of human MrgX1 receptor, primary screen, HEK293 cells, Fluo-4 calcium flux; B-score at 10 µM; Fluo-4 calcium fluorescence, agonist mode; active compounds read high; 0.44% of 310,000 active; AID 588627, 2011;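 active = calcium response B-score plate-corrected fluorescence ratio at least 3 library SD, with starting fluorescence B-score inside 5 SD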
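System: HEK293 cells stably expressing human MrgX1 receptor; Dosing: test compound in the initial addition of three; Schedule: overnight plating, then 30 min 37 °C plus 30 min room-temperature dye loading; Detection: kinetic calcium dye fluorescence, Fluo-4 NW; Controls: per-plate positive and negative controls for Z′ factor.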
Each line names hits and unclear results; the compound was inactive in the other large screens. An excerpt weighted towards active compounds, which were near 3.5% of everything screened.

CCOc1ccc(-c2c(C(=O)N/N=C/c3sccc3C)nnn2-c2nonc2N)cc1	none
Cc1noc2ncnc(Oc3ccc(Cl)cc3Cl)c12	none
O=C(NCCO)Nc1ccc2nc(-c3ccco3)c(-c3ccco3)nc2c1	MrgX1 agonist 28 (no result: RGS4 inh, RGS4 act)
CCc1nnc(NC(=O)c2cc([N+](=O)[O-])ccc2N2CCOCC2)s1	MrgX1 antagonist -6.3
O=C1/C(=N/n2cnnc2)c2ccccc2N1Cc1ccccc1	MrgX1 agonist 44.6
O=C1C2C3C=CC(C4CC34)C2C(=O)N1/N=C/c1ccc(-c2ccc(Cl)cc2[N+](=O)[O-])o1 (configuration not stated)	RGS4 act -8.5
Cc1onc(-c2ccccc2)c1C(=O)NC(=S)NNC(=O)c1ccncc1	none
Cc1ccc(S(C)(=O)=NS(=O)(=O)c2cccc3nsnc23)cc1 (configuration not stated)	none
COc1ccc(Cl)cc1N(CC(=O)NC(C)(C)C)S(=O)(=O)c1ccc(C)c([N+](=O)[O-])c1	none
CC(=O)O[C@H]1CC[C@]2(C)[C@H]3CC=C4[C@@H]5[C@@H](C)[C@H](C)CC[C@]5(C(=O)O)CC[C@@]4(C)[C@]3(C)CC[C@H]2C1(C)C	RGS4 inh 14
Nc1ncnc2c1ncn2[C@@H]1O[C@H](CO)[C@@H](O)[C@H]1O	MrgX1 agonist 26
Cc1cc(C)c(S(=O)(=O)Nc2ccc3c4c(cccc24)CC3)c(C)c1	RGS4 act -7.5
CCn1c2ccccc2c2cc(NC(=O)c3coc(=O)c(Br)c3)ccc21	none
CCN(CC)CCNC(=O)C1CCN(S(=O)(=O)c2c(C)noc2/C=C/c2ccccc2F)CC1	none
Cc1cc(C)nc(SCC(=O)c2ccc([N+](=O)[O-])cc2)n1	MrgX1 antagonist -6.1
COC(=O)c1ccc(/C=C2/SC(=S)N(CCC(=O)NCCCN3CCOCC3)C2=O)cc1	none
CC(COc1ccccc1Cc1ccccc1)N1CCCCC1 (configuration not stated)	RGS4 act -7.4
CCOC(=O)C(NC(C)=O)C(=O)Nc1ccc(C)cc1C (configuration not stated)	none
O=S(=O)(NCCc1csc(-c2cccnc2)n1)c1cccs1	none
C=CCn1c(-c2ccc([N+](=O)[O-])cc2)n[nH]c1=S	RGS4 act -7.7
C/C(=N\O)c1ccccc1C(=O)O	MrgX1 antagonist -6.2
CCOc1cc(C(=O)NC(=S)Nc2nc(C)cc(C)n2)cc(OCC)c1OCC	none
Cc1cc(C)c(C)c(OCC(=O)O/N=C(\N)c2ccncc2)c1	MrgX1 allo act 9.8
N#C/C(=C/c1ccc(-c2cc(C(=O)O)cc(C(=O)O)c2)o1)c1nc2ccccc2s1	MrgX1 agonist 27
N#C/C(=C\c1ccc(OCc2ccc(Br)cc2)cc1)C(=O)Nc1cccc(C(=O)O)c1	none
O=C(OCn1nnc2ccccc2c1=O)c1ccc(O)cc1	MrgX1 allo act 12
Cc1cc(C=C2C(=O)c3ccccc3C2=O)c(C)n1-c1ccccc1	MrgX1 allo act 8.5
CCCCCCCCC(=O)N/N=C/c1ccccn1	none
COc1ccc(/C=C/C(=O)NCC2COc3ccccc3O2)cc1OC (configuration not stated)	MrgX1 antagonist -7.06
COc1ccc(CNc2cccc3[nH]c(C(F)(F)F)nc23)cc1OC	none
Cc1ccc(S(=O)(=O)N2CCN(C(=O)C3=COCCO3)CC2)cc1C	none
O=C1OCC2=C1C(c1ccc(F)cc1)CC(=O)N2c1ccc(F)cc1 (configuration not stated)	none
COc1cc(/C=C2/SC(=S)NC2=O)ccc1OS(=O)(=O)c1ccc(C)cc1	MrgX1 antagonist -4.7
Cc1ccc(C(=O)N/C(=C\c2ccccc2F)c2nc(=S)[nH][nH]2)cc1	none
CCOc1ccc2nc(NCCNC(=O)C3CC3)c(C)cc2c1	none
Cc1c(Br)c([N+](=O)[O-])nn1CC(=O)NCc1ccccc1	none
O=C(/C=C/c1cccnc1)c1ccc(NC(=O)c2cccc(Br)c2)cc1	MrgX1 allo act 7.07
Cc1ccc(Cl)cc1N1CCN(C(=O)c2cc3c(=O)n(C)c4ccccc4c3n2C)CC1	RGS4 act -7.2
O=[N+]([O-])c1ncccc1OCc1ccc(Br)cc1F	none
